ChEMBL document CHEMBL3734686, “Synthesis, Photophysical Properties, and Biological Evaluation of trans-Bisthioglycosylated Tetrakis(fluorophenyl)chlorin for Photodynamic Therapy” (J Med Chem, 2015)
pEC50: −log10 of the molar value.

Columns and labels:
[1] = Ratio of drug level in tumor to skin in iv dosed BDXI rat implanted with rat LSBD1 cells after 24 hrs; format: ADME, organism-based; settings: in vivo
[2] = tested on: HeLa; test: Drug uptake in human HeLa cells at 0.1 uM after 24 hrs by spectrophotometrical analysis; format: ADME, cell-based
In short: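 HeLa cells (2.5 × 10^6/well) in DMEM with 10% FCS, preincubated 24 h at 37°C; photosensitizer added to 0.1 µM final (1% DMSO) for 24 h, two wells each. Cells washed twice with PBS, lysed in DMSO, Soret-band absorbance read against DMSO calibration; mean of three replicate experiments.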

[3] = Induction of reactive oxygen generation assessed as quantum yield of hydroxyl radical generation in O2 saturated PBS containing 1% DMSO under photoirradiation by spectrometry relative to control hematoporphyrin; format: physicochemical; settings: buffer
In short: (§1)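 Photosensitizer (1.00 µM) with HPF (2.00 µM) in PBS containing 1% DMSO, oxygenated 1 min, irradiated with 100-W halogen lamp through λ>500 nm cutoff filter at 37°C; hematoporphyrin as reference.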

[4] = Induction of reactive oxygen generation assessed as quantum yield of singlet oxygen generation in O2 saturated D2O containing 0.1% DMSO by spectrometry; format: physicochemical
In short: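 Photosensitizer in D2O with 0.1% DMSO, absorbance set to 0.4 at its excitation wavelength, oxygen-purged 1 min; singlet-oxygen luminescence recorded with NIR photomultiplier cooled to 193 K; TPPS as reference.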

[5] = tested on: HeLa; test: Photocytotoxicity against human HeLa cells assessed as cell survival preincubated for 24 hrs followed by irradiation at 16 J/cm2 measured at 24 hrs by WST-8 assay; format: functional, cell-based; settings: light or radiation study
In short: (§2)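 Cells (5 × 10^3/well) in DMEM with 10% FCS, 24 h at 37°C, 5% CO2; photosensitizer 1–50000 nM (1% DMSO final) for 24 h, washed, fresh medium. Irradiated with 100-W halogen lamp through λ>500 nm or λ>600 nm cutoff filter to 16 J·cm−2; WST-8 absorbance at 450 nm 24 h later, survival normalized to no-drug wells.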

[6] = tested on: HeLa; test: Dark cytotoxicity against human HeLa cells at 0.5 uM assessed as cell survival preincubated for 24 hrs measured by WST-8 assay in absence of photoirradiation; format: cell-based
In short: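 HeLa cells were seeded at 5 × 10^3 per well in DMEM with 10% FCS and grown for 24 h at 37°C. They were then exposed for 24 h to 0.5 µM photosensitizer (1% DMSO final), washed, and not irradiated. Viability was read 24 h later by WST-8 absorbance at 450 nm and expressed as percent of untreated wells.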

[7] = Induction of reactive oxygen generation assessed as quantum yield of hydrogen peroxide generation in O2 saturated PBS containing 1% DMSO under photoirradiation by spectrometry relative to control hematoporphyrin; format: physicochemical; settings: buffer; in short: as §1
[8] = Photocytotoxicity against mouse B16-F1 cells assessed as cell survival preincubated for 24 hrs followed by irradiation at 16 J/cm2 measured at 24 hrs by WST-8 assay; format: functional, cell-based; settings: B16-F1, light or radiation study; in short: as §2
[9] = Photocytotoxicity against human U87 cells assessed as cell survival preincubated for 24 hrs followed by irradiation at 16 J/cm2 measured at 24 hrs by WST-8 assay; format: functional, cell-based, U-87MG ATCC; settings: U-87 MG, light or radiation study; in short: as §2
[10] = tested on: U-251; test: Photocytotoxicity against human U251 cells assessed as cell survival preincubated for 24 hrs followed by irradiation at 16 J/cm2 measured at 24 hrs by WST-8 assay; format: functional, cell-based; settings: U-251, light or radiation study; in short: as §2
[11] = tested on: T98G; test: Photocytotoxicity against human T98G cells assessed as cell survival preincubated for 24 hrs followed by irradiation at 16 J/cm2 measured at 24 hrs by WST-8 assay; format: functional, cell-based; settings: light or radiation study; in short: as §2
[12] = tested on: 4T1; test: Photocytotoxicity against mouse 4T1 cells assessed as cell survival preincubated for 24 hrs followed by irradiation at 16 J/cm2 measured at 24 hrs by WST-8 assay; format: functional, cell-based; settings: 4T1, light or radiation study; in short: as §2
[13] = Photocytotoxicity against rat RGK1 cells assessed as cell survival preincubated for 24 hrs followed by irradiation at 16 J/cm2 measured at 24 hrs by WST-8 assay; format: functional, cell-based; settings: RGK1, light or radiation study; in short: as §2

Drug uptake [2] | Ratio [3] | Activity [4] | Ratio [7] | SMILES | pEC50 [5] | Activity [6] | other results
 |  |  |  | Oc1cccc(-c2c3nc(c(-c4cccc(O)c4)c4ccc([nH]4)c(-c4cccc(O)c4)c4nc(c(-c5cccc(O)c5)c5ccc2[nH]5)CC4)C=C3)c1 [TEMOPORFIN] |  |  | Ratio [1]: 3
Active | 1.1 | 0.17 | 1.7 | CN1CC2C3=N/C(=C(/c4c(F)c(F)c(S[C@@H]5O[C@H](CO)[C@@H](O)[C@H](O)[C@H]5O)c(F)c4F)C4=N/C(=C(/c5c(F)c(F)c(S[C@@H]6O[C@H](CO)[C@@H](O)[C@H](O)[C@H]6O)c(F)c5F)c5ccc([nH]5)/C(c5c(F)c(F)c(S[C@@H]6O[C@H](CO)[C@@H](O)[C@H](O)[C@H]6O)c(F)c5F)=C5/C=CC(=N5)C3c3c(F)c(F)c(S[C@@H]5O[C@H](CO)[C@@H](O)[C@H](O)[C@H]5O)c(F)c3F)C=C4)C2C1 (stereo partly drawn) | 7.30 | Non-toxic | 
Active | 7.7 | 0.16 | 0.8 | OC[C@H]1O[C@@H](Sc2c(F)c(F)c(/C3=C4\C=CC(=N4)C(c4c(F)c(F)c(F)c(F)c4F)C4=N/C(=C(/c5c(F)c(F)c(S[C@@H]6O[C@H](CO)[C@@H](O)[C@H](O)[C@H]6O)c(F)c5F)c5ccc([nH]5)/C(c5c(F)c(F)c(F)c(F)c5F)=C5/C=CC3=N5)C=C4)c(F)c2F)[C@H](O)[C@@H](O)[C@@H]1O (stereo partly drawn) | 8.00 | Non-toxic | pEC50 [8]: 9.00; pEC50 [9]: 8.00; pEC50 [10]: 8.00; pEC50 [11]: 8.00; pEC50 [12]: 8.00; pEC50 [13]: 8.00
 | 1 |  | 1 | CC1=C(CCC(=O)O)c2cc3[nH]c(cc4nc(cc5[nH]c(cc1n2)c(C)c5C(C)O)C(C)=C4C(C)O)c(C)c3CCC(=O)O (stereo not drawn) [HEMATOPORPHYRIN] |  |  | 
 |  | 0.72 |  | O=S(=O)(O)c1ccc(-c2c3nc(c(-c4ccc(S(=O)(=O)O)cc4)c4ccc([nH]4)c(-c4ccc(S(=O)(=O)O)cc4)c4nc(c(-c5ccc(S(=O)(=O)O)cc5)c5ccc2[nH]5)C=C4)C=C3)cc1 |  |  | 
 |  |  |  | OC[C@H]1O[C@@H](Oc2ccc(/C3=C4\C=CC(=N4)C(c4ccc(O[C@@H]5O[C@H](CO)[C@@H](O)[C@H](O)[C@H]5O)cc4)C4=N/C(=C(/c5ccc(O[C@@H]6O[C@H](CO)[C@@H](O)[C@H](O)[C@H]6O)cc5)c5ccc([nH]5)/C(c5ccc(O[C@@H]6O[C@H](CO)[C@@H](O)[C@H](O)[C@H]6O)cc5)=C5/C=CC3=N5)C=C4)cc2)[C@H](O)[C@@H](O)[C@@H]1O (stereo partly drawn) | 5.30 |  | 
